Compound activity: PubChem, several laboratories
RAM network inh = inhibitors of the yeast RAM network | S. cerevisiae dse1pr::URA3 reporter, 5-FOA growth OD615, 2 d; analog-sensitive cbk1-as2 kinase mutant strain | inhibition, % at 50 µM | 1.8% of 190,000 active;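 active = inhibition above a set limit, 3 SD over mean compound inhibition, cut at about 8.4% in these data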;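 also: inhibition rescues growth on 5-FOA so higher OD means more RAM inhibition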
Yeast growth inh = reduces growth of yeast BB579 in restrictive medium. S. cerevisiae BB579 growth, OD615, 48 h. inhibition, % at 10 µM. 0.51% of 140,000 active. AID 804;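 active = inhibition above a set limit, 3 SD over the mean compound inhibition, cut at about 44% in these data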
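Detection: OD615 turbidity measurement; Material: Saccharomyces cerevisiae DeaD strain BB579, replicative lifespan model yeast; Timing: 48 h exposure, 30 °C; Doses: single 10 µM dose; Medium: CSMM-D restrictive synthetic medium containing dextrose (glucose); Controls: amphotericin B at 10 µg/mL as positive control.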
KCC2 mod = modulators of human KCC2 chloride dependent transport; KCC2 cells, thallium flux FluoZin-2 fluorescence; B-score of Tl+ flux slope (higher = more flux/activation; lower = inhibition) at 10 µM; AID 1456; Q9H2X9; 2.2% of 190,000 active;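 active = thallium flux slope and its plate-corrected score both differing from the plate sample mean at a set confidence after two filtering rounds, in either direction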;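 also: slope of fluorescence scaled to starting intensity during 10 to 20 s after thallium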
Target sequence (Q9H2X9 whole entry, looked up): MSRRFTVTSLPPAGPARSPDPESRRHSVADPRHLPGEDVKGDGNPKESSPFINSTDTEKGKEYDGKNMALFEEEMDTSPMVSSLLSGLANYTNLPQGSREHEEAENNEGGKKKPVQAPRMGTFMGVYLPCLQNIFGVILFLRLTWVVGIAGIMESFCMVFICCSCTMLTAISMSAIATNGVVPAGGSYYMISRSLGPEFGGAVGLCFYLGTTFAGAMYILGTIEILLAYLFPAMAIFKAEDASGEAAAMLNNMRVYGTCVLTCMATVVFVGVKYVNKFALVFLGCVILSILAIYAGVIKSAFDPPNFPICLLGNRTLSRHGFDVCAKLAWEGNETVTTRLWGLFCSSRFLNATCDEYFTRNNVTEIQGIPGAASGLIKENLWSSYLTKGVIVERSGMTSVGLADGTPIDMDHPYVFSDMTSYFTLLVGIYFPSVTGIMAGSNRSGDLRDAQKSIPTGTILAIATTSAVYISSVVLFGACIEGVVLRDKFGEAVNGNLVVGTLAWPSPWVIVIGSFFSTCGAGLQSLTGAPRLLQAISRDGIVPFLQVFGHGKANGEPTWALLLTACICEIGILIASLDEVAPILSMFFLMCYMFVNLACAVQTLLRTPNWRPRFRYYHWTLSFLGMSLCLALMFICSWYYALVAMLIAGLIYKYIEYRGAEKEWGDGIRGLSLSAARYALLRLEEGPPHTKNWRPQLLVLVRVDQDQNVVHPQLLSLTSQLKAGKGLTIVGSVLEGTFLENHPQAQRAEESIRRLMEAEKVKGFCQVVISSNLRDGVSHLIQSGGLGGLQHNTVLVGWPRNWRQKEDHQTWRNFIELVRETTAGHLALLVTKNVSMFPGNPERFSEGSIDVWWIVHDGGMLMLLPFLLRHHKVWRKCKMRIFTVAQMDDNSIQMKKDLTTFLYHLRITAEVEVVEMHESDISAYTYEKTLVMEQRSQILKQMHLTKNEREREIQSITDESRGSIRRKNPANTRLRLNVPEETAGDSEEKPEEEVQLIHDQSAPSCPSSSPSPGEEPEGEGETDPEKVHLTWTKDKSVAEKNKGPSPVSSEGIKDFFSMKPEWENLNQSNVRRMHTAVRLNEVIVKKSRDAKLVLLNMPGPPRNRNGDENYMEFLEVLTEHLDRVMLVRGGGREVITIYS
WT yeast gro inh = growth inhibition of WT yeast, mitochondrial fusion screen | mitochondrial fusion phenotypic screen, WT strain | inhibition, % at 10 µM | 2.1% of 190,000 active | AID 1362; in the data active = inhibition above about 58%; tested in S. cerevisiae
Yeast life ext = extends the lifespan of yeast; S. cerevisiae growth with nicotinamide, OD615; deaD strain in restrictive glucose medium; inhibition of the nicotinamide effect, % at 10 µM; 0.68% of 130,000 active;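 active = inhibition above a set limit, placed 3 SD over the median of all compounds, cut at about 26% in these data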
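Assay system: engineered S. cerevisiae DeaD replicative-lifespan strain, galactose-grown log-phase cells; Buffer or medium: CSMM-D glucose medium, restrictive; Probe or stimulus: nicotinamide 1.5 mM; Compound: single dose 10 µM compound, 0.25% DMSO; Schedule: 4 h preincubation then 48 h treatment at 30 °C; Technique: OD615 measurement.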
RAM efflux-def = RAM network inhibitors in efflux-deficient yeast | shares compounds with RAM network inh | S. cerevisiae efflux-deficient reporter strain, 5-FOA growth OD615, 2 days | max inhibition, % | 1,200 tested, under 10 active | AID 1305; call rule not given here
Numbers stand for hits; . = inactive; / = no result shown. Compounds with a hit are over-represented: about 5.5% of the library has one in this group of screens.

SMILES | RAM network inh | Yeast growth inh | KCC2 mod | WT yeast gro inh | Yeast life ext | RAM efflux-def
Cc1ccc(S(=O)(=O)Cn2nnnc2CN(Cc2ccco2)Cc2cccs2)cc1 | 12 | . | . | . | . | .
COCCN(Cc1cc2cc(C)c(C)cc2nc1Cl)C(=O)N1CCOCC1 | . | / | . | . | / | /
O=C(NNC(=O)c1ccco1)c1ccccc1 | . | . | . | . | . | /
S=C(NCc1ccco1)N1CCC(c2nc3ccccc3o2)CC1 | . | / | . | . | / | /
Cc1ccc(NC(=O)c2cc(S(=O)(=O)NCCC3=CCCCC3)ccc2F)cc1 | 16 | . | . | . | . | .
O=C(CN(Cc1cccs1)S(=O)(=O)c1ccc(S(=O)(=O)NC2CCCCC2)cc1)Nc1ccccc1 | 13.8 | . | . | . | . | .
O=C(Nc1ccc2oc(-c3ccccc3)nc2c1)c1cccs1 | . | . | . | . | / | /
O=C(Cc1ccccc1)NCCc1cn2ccsc2n1 | . | 49 | . | . | . | /
COc1ccc(OC)c(NC(=O)CSCc2cnn(-c3ccccc3)c2-n2cccc2)c1 | 16 | . | . | . | . | .
O=C1CS/C(=N/N=C2CCCC2)N1 | . | / | . | . | / | /
Cc1[nH]c2ccccc2c1/C=C/c1nc2ccccc2c(=O)n1-c1ccc([N+](=O)[O-])cc1 | 11 | . | . | . | . | .
Cc1ccc(NC2CC(C)NC(=S)N2)cc1 (stereo not drawn) | / | / | . | / | / | /
Cc1ccc(C(=O)c2cc3ccccc3o2)cc1C | 15 | . | / | . | . | .
CCOC(=O)CN1C(c2ccc(O)cc2)Nc2ccc(Br)cc2C1c1ccccc1 (stereo not drawn) | . | . | . | 96 | . | /
CCCCOc1ccc(CNn2c(C)nc3ccccc3c2=O)cc1 | 14.9 | . | . | . | . | .
COc1cccc(CSc2nc3ccccc3cc2C=O)c1 | 11.8 | . | . | . | 84.2 | .
Cc1cc(SCC(=O)NC(=O)c2cccn2C)nc2ccccc12 | / | / | . | / | / | /
CCCN1C(=O)/C(=c2\sc3nc(=O)c(Cc4ccc(C)cc4)nn3c2=O)c2ccccc21 | 12 | / | . | . | / | .
CC(C)=CCC/C(C)=C/Cc1c(O)ccc(C(=O)/C=C/c2ccc(O)cc2)c1O | 15.1 | . | . | 94.8 | . | .
CC1CC1c1ccc(/C=C(\C#N)C(=O)Nc2cc(Cl)ccc2Cl)o1 (stereo not drawn) | 8.7 | . | . | . | . | /
CCSc1ccc(-c2nn(-c3ccccc3)cc2/C=C(/C#N)C(=O)NCCCOC)cc1 | 17.3 | . | . | . | . | .
CCN(C(=O)Cc1cccs1)c1nnc(-c2cccnc2)s1 | . | . | . | . | . | /
CC(C)CC(=O)Nc1cccc(C(=O)Nc2ccccc2C(=O)O)c1 | . | . | / | . | . | /
CCn1c(CCNC(=O)c2ccc(Cl)c(Cl)c2)nnc1SCCOc1ccc(OC)cc1 | 16 | . | / | . | . | .
O=S(=O)(c1ccccc1)N1N=C(c2ccccc2)CC1c1ccccc1 (stereo not drawn) | . | / | . | 80 | / | /
SMILES | RAM network inh | Yeast growth inh | KCC2 mod | WT yeast gro inh | Yeast life ext | RAM efflux-def
CCOc1cc(NC(=O)c2ccccn2)c(OCC)cc1NC(=O)c1ccc(C)cc1 | 12 | / | . | / | / | .
CCn1c(/C=C/c2c(C)[nH]c3ccccc23)nc2ccccc2c1=O | . | . | . | . | . | /
O=C(c1cc(COc2ccc(F)cc2Cl)on1)N1CCCC(c2ccccc2)C1 (stereo not drawn) | 13 | / | . | . | / | .
O=C(C(Sc1ccccc1)c1ccccc1)N1CCN(c2ccccc2)CC1 (stereo not drawn) | 21 | . | . | . | . | .
COc1ccc(/C=C2\SC(=S)N(CC(=O)OCC(=O)Nc3ccc(C)cc3Cl)C2=O)cc1 | 13 | / | . | . | / | .
Cc1cc(C(=O)COC(=O)c2ccccc2O)c(C)n1Cc1cccs1 | 9.0 | . | . | . | . | /
COc1cccc(CSc2nc3sc(C)c(C)c3c(=O)n2Cc2ccco2)c1 | 16 | . | / | . | . | .
CCOC(=O)C(C)Sc1nc2c(c(-c3cccs3)c1C#N)CCC2 (stereo not drawn) | 11.7 | . | . | . | . | .
CCOc1ccc(CCNC(=O)c2ccc3nc(N4CCOCC4)sc3c2)cc1OCC | / | / | . | / | / | /
COC(=O)Cn1ccc(-c2ccc(Cl)cc2)c(C#N)c1=O | . | / | . | . | / | /
C=CCn1c(-c2cccn(Cc3ccc(Cl)cc3)c2=O)n[nH]c1=S | 12.9 | . | / | . | . | .
Brc1ccc(C=Nc2ccc3c(c2)OCCOCCOCCO3)s1 | . | . | . | . | . | /
Cc1cccc(-n2ccnc2SCC(=O)N2CCCc3ccccc32)c1C | . | . | . | . | . | /
Cc1cccc(Oc2cc(NC(=O)c3ccccc3)cc([N+](=O)[O-])c2)c1 | 13.1 | . | . | . | . | .
Cc1ccccc1OCCSc1nc2ncnc(N)c2[nH]1 | . | / | . | . | / | /
O=C(COC(=O)c1cc([N+](=O)[O-])ccc1NCCO)NCc1cccs1 | 11 | / | . | . | / | /
O=C(/C=C/c1ccc(Br)cc1)N1CCN(c2cccc(C(F)(F)F)c2)CC1 | 12 | . | . | . | . | .
COc1ccc(-c2cc3nc(C)cc(N4CC(C)CC(C)C4)n3n2)cc1 (stereo not drawn) | . | 71 | . | 70 | / | /
NS(=O)(=O)c1cnccc1Nc1ccc(Cl)c(Cl)c1 | . | . | . | . | . | /
COc1ccc2[nH]c(=O)c(CN(CCc3ccccc3)Cc3nnnn3CC3CCCO3)cc2c1 (stereo not drawn) | . | . | . | . | . | /
CCN(CC)S(=O)(=O)c1cccc(-c2nnc(SCCOc3ccccc3)o2)c1 | 13.2 | . | / | . | . | .
O=C(Nc1ncc2c(n1)-c1ccccc1OC2)c1cccc([N+](=O)[O-])c1 | 8.6 | / | . | . | / | /
CCCCn1c(SCc2cccc([N+](=O)[O-])c2)nc2ccsc2c1=O | . | . | . | . | . | /
CCN(CC)S(=O)(=O)c1cccc(-c2nnc(SCCOc3ccccc3C)o2)c1 | 11.8 | . | . | . | . | .
O=C(NCc1ccccc1)/C(=C/c1ccc(OC(F)F)cc1)c1ccccc1 | 12 | . | . | 63 | . | .
SMILES | RAM network inh | Yeast growth inh | KCC2 mod | WT yeast gro inh | Yeast life ext | RAM efflux-def
Cc1ccccc1NC(=O)CCCSc1nc2ccccc2s1 | 18 | . | . | . | . | .
COc1ccccc1-c1ccc(/C=C2\C=CC(=O)O2)o1 | / | / | . | / | / | /
COc1ccc(CNC(=O)c2n[nH]c3ccccc23)cc1OC | . | / | . | . | / | /
O=C(Nc1ccccc1Cl)c1cccc(COc2cc(Cl)ccc2Cl)c1 | 12 | . | . | . | . | .
O=C(Nc1ccc2c(c1)OCO2)c1ccc2c(c1)OCO2 | . | . | . | . | . | /
Cc1ccc(Cl)c(OCC(=O)OCC(=O)NC2CCCc3ccccc32)c1 (stereo not drawn) | . | . | . | . | . | /
CCc1nnc(NC(=O)c2ccc(-c3ccc([N+](=O)[O-])cc3Cl)o2)s1 | . | / | . | . | / | /
O=C(C1CCCN1S(=O)(=O)c1cccc2nsnc12)N1CCCCCC1 (stereo not drawn) | / | / | . | / | / | /
